Active and inactive are the calls of the source. Unless noted, no cut-off for these calls is given here.
Tests used:
[1] = Neurotoxicity in Sprague-Dawley rat at 30 mg/kg, po measured after 4 hr by rotarod test; assay type: toxicity, organism-based; settings: in vivo
Summary of the method: (§1)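 Rats given one oral dose of 30 mg/kg and tested on the rotarod at 0.25, 0.5, 1, 2, 4 and 6 h.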

[2] = Neurotoxicity in Sprague-Dawley rat at 30 mg/kg, po measured after 2 hr by rotarod test; assay type: toxicity, organism-based; settings: in vivo; summary of the method: as §1
[3] = Neurotoxicity in Sprague-Dawley rat at 30 mg/kg, po measured after 1 hr by rotarod test; assay type: toxicity, organism-based; settings: in vivo; summary of the method: as §1
[4] = Neurotoxicity in Sprague-Dawley rat at 30 mg/kg, po measured after 30 mins by rotarod test; assay type: toxicity, organism-based; settings: in vivo, 0.5 h; summary of the method: as §1
[5] = Neurotoxicity in Sprague-Dawley rat at 30 mg/kg, po measured after 15 mins by rotarod test; assay type: toxicity, organism-based; settings: in vivo, 0.25 h; summary of the method: as §1
Rattus norvegicus [6] = assay: Anticonvulsant activity in Sprague-Dawley rat assessed as protection against 150 mA current-induced seizure at 30 mg/kg, po measured after 2 hrs by maximal electroshock seizure test; assay type: functional, organism-based
Summary of the method: (§2)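 Rats received 30 mg/kg orally and were given maximal electroshock at 0.25, 0.5, 1, 2, 4 and 6 h. Read-out is the number of rats protected out of four.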

Rattus norvegicus [7] = assay: Anticonvulsant activity in Sprague-Dawley rat assessed as protection against 150 mA current-induced seizure at 30 mg/kg, po measured after 1 hr by maximal electroshock seizure test; assay type: functional, organism-based; summary of the method: as §2
Mus musculus [8] = assay: Anticonvulsant activity in CD1 mouse assessed as protection against subcutaneous pentylenetetrazole-induced seizures at 300 mg/kg, ip and measured after 0.5 hrs; assay type: functional, organism-based
Summary of the method: (§3)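 Mice were screened after intraperitoneal doses of 30, 100 and 300 mg/kg in the maximal electroshock and subcutaneous pentylenetetrazole tests, examined at 0.5 and 4 h. The value recorded is the minimum dose showing activity. No activity up to 300 mg/kg is scored as absent.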

Mus musculus [9] = assay: Anticonvulsant activity in ip dosed CD1 mouse assessed as protection against 50 mA current-induced seizure and measured after 4 hrs by maximal electroshock seizure test; assay type: functional; settings: read-out: MED; summary of the method: as §3
Mus musculus [10] = assay: Anticonvulsant activity in ip dosed CD1 mouse assessed as protection against 50 mA current-induced seizure and measured after 0.5 hrs by maximal electroshock seizure test; assay type: functional; settings: read-out: MED; summary of the method: as §3
Mus musculus [11] = assay: Anticonvulsant activity in CD1 mouse assessed as protection against subcutaneous pentylenetetrazole-induced seizures at 300 mg/kg, ip and measured after 4 hrs; assay type: functional, organism-based; summary of the method: as §3
[12] = Neurotoxicity in CD1 mouse at 300 mg/kg, ip and measured after 0.5 hrs by rotarod test; assay type: toxicity, organism-based; settings: in vivo
Summary of the method: (§4)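 Mice dosed intraperitoneally at 30, 100 and 300 mg/kg, then tested on the rotarod at 0.5 h and 4 h. The value recorded is the minimum dose at which neurotoxicity appeared. A dash means no neurotoxicity at the top dose of 300 mg/kg.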

[13] = Neurotoxicity in CD1 mouse at 300 mg/kg, ip and measured after 4 hrs hrs by rotarod test; assay type: toxicity, organism-based; settings: in vivo; summary of the method: as §4
Rattus norvegicus [14] = assay: Anticonvulsant activity in Sprague-Dawley rat assessed as protection against 150 mA current-induced seizure at 30 mg/kg, po measured after 15 mins by maximal electroshock seizure test; assay type: functional, organism-based; summary of the method: as §2
Mus musculus [15] = assay: Anticonvulsant activity in CD1 mouse assessed as protection against 50 mA current-induced seizure at 300 mg/kg, ip and measured after 0.5 hrs by maximal electroshock seizure test; assay type: functional, organism-based; summary of the method: as §3
[16] = Neurotoxicity in ip dosed CD1 mouse and measured after 0.5 hrs by rotarod test; assay type: toxicity, organism-based; settings: in vivo; summary of the method: as §4
Mus musculus [17] = assay: Anticonvulsant activity in CD1 mouse assessed as protection against 50 mA current-induced seizure at 300 mg/kg, ip and measured after 4 hrs by maximal electroshock seizure test; assay type: functional, organism-based; summary of the method: as §3
[18] = Neurotoxicity in ip dosed CD1 mouse and measured after 4 hrs by rotarod test; assay type: toxicity, organism-based; settings: in vivo; summary of the method: as §4
Rattus norvegicus [19] = assay: Anticonvulsant activity in Sprague-Dawley rat assessed as protection against 150 mA current-induced seizure at 30 mg/kg, po measured after 30 mins by maximal electroshock seizure test; assay type: functional, organism-based; summary of the method: as §2

## O=C1NC(c2ccccc2)(c2ccccc2)C(=O)N1CN1CCN(Cc2ccccc2)CC1
[1]
  Activity: Non-Toxic
[2]
  Activity: Non-Toxic
[3]
  Activity: Non-Toxic
[4]
  Activity: Non-Toxic
[5]
  Activity: Non-Toxic
Rattus norvegicus [6]
  Activity: inactive
Rattus norvegicus [7]
  Activity: inactive
Mus musculus [8]
  MED: inactive
Mus musculus [9]
  minimal effective dose: 100 mg/kg
Mus musculus [10]
  minimal effective dose: 300 mg/kg
Mus musculus [11]
  Activity: inactive
[12]
  Activity: Non-Toxic
[13]
  Activity: Non-Toxic

## O=C1NC(c2ccccc2)(c2ccccc2)C(=O)N1CN1CCN(c2ccc(F)cc2)CC1
Rattus norvegicus [14]
  Activity: inactive
[1]
  Activity: Non-Toxic
[2]
  Activity: Non-Toxic
[3]
  Activity: Non-Toxic
[4]
  Activity: Non-Toxic
[5]
  Activity: Non-Toxic
Rattus norvegicus [6]
  Activity: inactive
Rattus norvegicus [7]
  Activity: inactive
Mus musculus [8]
  MED: inactive
Mus musculus [9]
  minimal effective dose: 100 mg/kg
Mus musculus [15]
  Activity: inactive
Mus musculus [11]
  Activity: inactive
[12]
  Activity: Non-Toxic
[13]
  Activity: Non-Toxic

## CC(C)C1(C(C)C)NC(=O)N(CN2CCN(C)CC2)C1=O
[16]
  minimal neurotoxic dose: 300 mg/kg
Mus musculus [8]
  MED: inactive
Mus musculus [10]
  minimal effective dose: 300 mg/kg
Mus musculus [17]
  Activity: inactive
Mus musculus [11]
  Activity: inactive
[13]
  Activity: Non-Toxic

## CC(C)C1(C(C)C)NC(=O)N(CN2CCN(c3ccc(F)cc3)CC2)C1=O
[18]
  MTC: 300 mg/kg
[16]
  minimal neurotoxic dose: 300 mg/kg
Mus musculus [8]
  MED: inactive
Mus musculus [9]
  minimal effective dose: 100 mg/kg
Mus musculus [15]
  Activity: inactive
Mus musculus [11]
  Activity: inactive

## CC(C)C1(C(C)C)NC(=O)N(CN2CCN(c3cccc(Cl)c3)CC2)C1=O
Rattus norvegicus [14]
  Activity: inactive
[1]
  Activity: Non-Toxic
[2]
  Activity: Non-Toxic
[3]
  Activity: Non-Toxic
[4]
  Activity: Non-Toxic
[5]
  Activity: Non-Toxic
Rattus norvegicus [7]
  Activity: inactive
Rattus norvegicus [19]
  Activity: inactive
Mus musculus [8]
  MED: inactive
Mus musculus [9]
  minimal effective dose: 100 mg/kg
Mus musculus [10]
  minimal effective dose: 100 mg/kg
Mus musculus [11]
  Activity: inactive
[12]
  Activity: Non-Toxic
[13]
  Activity: Non-Toxic

## O=C1NC(c2ccccc2)(c2ccccc2)C(=O)N1CN1CCN(c2ccccc2)CC1
[1]
  Activity: Non-Toxic
[2]
  Activity: Non-Toxic
[3]
  Activity: Non-Toxic
[4]
  Activity: Non-Toxic
[5]
  Activity: Non-Toxic
Mus musculus [8]
  MED: inactive
Mus musculus [9]
  minimal effective dose: 100 mg/kg
Mus musculus [10]
  minimal effective dose: 300 mg/kg
Mus musculus [11]
  Activity: inactive
[12]
  Activity: Non-Toxic
[13]
  Activity: Non-Toxic

## O=C1NC(c2ccccc2)(c2ccccc2)C(=O)N1CN1CCN(c2cccc(Cl)c2)CC1
[1]
  Activity: Non-Toxic
[2]
  Activity: Non-Toxic
[3]
  Activity: Non-Toxic
[4]
  Activity: Non-Toxic
[5]
  Activity: Non-Toxic
Rattus norvegicus [19]
  Activity: inactive
Mus musculus [8]
  MED: inactive
Mus musculus [9]
  minimal effective dose: 100 mg/kg
Mus musculus [15]
  Activity: inactive
Mus musculus [11]
  Activity: inactive
[12]
  Activity: Non-Toxic
[13]
  Activity: Non-Toxic

## CC(C)C1(C(C)C)NC(=O)N(CN2CCN(Cc3ccccc3)CC2)C1=O
[16]
  minimal neurotoxic dose: 300 mg/kg
Mus musculus [8]
  MED: inactive
Mus musculus [15]
  Activity: inactive
Mus musculus [17]
  Activity: inactive
Mus musculus [11]
  Activity: inactive
[13]
  Activity: Non-Toxic
